Bioassay records deposited in PubChem BioAssay by The Scripps Research Institute Molecular Screening Center.
PRMT1 inh: PRMT1 (human) inhibition, primary screen. recombinant PRMT1, activity-based probe fluorescence polarization. inhibition, % at 2.79 µM. actives 1.3% (n = 370,000);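 active = inhibition above about 21% made by adding two undisclosed values, limit read from the data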
UHRF1 binding: UHRF1 methyl-DNA binding inhibition | actives 0.75% (n = 370,000) | AID 687016 | inhibition, % at 4.4 µM | UHRF1 binding to methylated oligo, TR-FRET; in the data active = inhibition above about 21%;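 note: UHRF1 SRA domain binding a hemimethylated CpG hairpin DNA probe; 0% = median of test compound wells and 100% = reference inhibitor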
MBD2 inh: MBD2-methylated oligo binding inhibition. Q9UBB5. TR-FRET, MBD2 binding to methylated oligonucleotide. inhibition, % at 4.4 µM. actives 0.31% (n = 370,000). AID 686964; in the data active = inhibition above about 13%
TDP2 absorb: TDP2 (human) inhibition, absorbance primary screen. recombinant TDP2, T5PNP hydrolysis, p-nitrophenol absorbance 415 nm. inhibition, % at 12.8 µM. actives 0.34% (n = 370,000). AID 720702;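 active = inhibition above the mean of all tested compounds plus 3 SD, set per campaign, cut at about 25% in these data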;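 note: 0% = DMSO with enzyme and 100% = buffer with substrate but no TDP2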
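test system = human TDP2 enzyme | input = TDP2 enzyme at 120 nM final | medium = 50 mM Tris-HCl pH 7.5 with Mg2+, KCl, DTT, BSA | also added = T5PNP substrate, 5 mM | times = 2 h at 37 °C | technique = epi absorbance | benchmarks = high control without enzyme, low control DMSO plus TDP2 | replication = each compound tested once, singlicate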
LEDGF integ inh: blocks HIV-1 LEDGF/p75-dependent DNA integration. TR-FRET IN-LEDGF/p75 DNA integration, Eu/Cy5. inhibition, % at 3.7 µM. actives 0.64% (n = 370,000);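 active = inhibition above the screen-wide mean plus 3 SD, cut at about 13% in these data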;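 note: signal is the Cy5 over europium emission ratio at 671 and 618 nm; 0% = plate median of compound wells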
SIAE inh: human SIAE inhibition, primary screen; Q9HAT2; actives 0.69% (n = 370,000); AID 1053197; inhibition, % at 9.66 µM; SIAE FP-Rh probe binding, fluorescence polarization;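 active = inhibition above a cutoff: mean of compounds within the control limits plus 3 SD of those, cut at about 17% in these data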;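 note: 0% = plate median of compound wells and 100% = probe without SIAE protein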
Target sequence (Q9HAT2 whole entry, looked up): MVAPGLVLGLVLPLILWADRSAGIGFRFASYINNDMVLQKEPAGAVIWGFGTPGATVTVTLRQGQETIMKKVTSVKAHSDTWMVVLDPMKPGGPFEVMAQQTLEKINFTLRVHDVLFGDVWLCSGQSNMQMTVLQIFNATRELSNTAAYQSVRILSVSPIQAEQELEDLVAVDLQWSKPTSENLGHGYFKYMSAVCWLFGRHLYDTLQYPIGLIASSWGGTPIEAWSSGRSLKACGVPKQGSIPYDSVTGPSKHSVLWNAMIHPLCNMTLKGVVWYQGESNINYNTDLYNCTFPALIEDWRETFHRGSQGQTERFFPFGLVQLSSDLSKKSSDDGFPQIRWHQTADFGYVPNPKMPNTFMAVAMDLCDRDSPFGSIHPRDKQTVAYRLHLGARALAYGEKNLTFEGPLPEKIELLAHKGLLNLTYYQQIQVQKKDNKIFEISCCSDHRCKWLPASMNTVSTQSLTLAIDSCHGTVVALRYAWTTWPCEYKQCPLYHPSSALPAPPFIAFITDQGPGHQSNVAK
PRMT1 confirm: confirmation of human PRMT1 inhibitors; recombinant His-PRMT1, activity-based probe fluorescence polarization; shares compounds with PRMT1 inh; inhibition, % at 2.79 µM; actives 42% (n = 3,300); AID 687036;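 active = mean inhibition across replicates above the hit cutoff derived for the earlier primary screen, cut at about 22% in these data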
Starred values were filed as active, the others as inactive. Shown are actives, neighbours in structure and some others; about 3.3% of the full set was active somewhere.

What do the screens show for `COC(=O)[C@]12C[C@H](CC(=O)N3CCCCC3)C(=O)N(CCc3ccc(OC)c(OC)c3)C1=C[C@H](C(C)C)O[C@@H]2C1CC1`?
PRMT1 inh: -4.9; UHRF1 binding: -0.8; MBD2 inh: -2.6; TDP2 absorb: 4.5; LEDGF integ inh: -0.4; SIAE inh: 5.4

How did CCOC(=O)c1c(-c2ccc(C)o2)csc1NC(=O)CN1CCN(CC)CC1 do in these assays?
PRMT1 inh: 78.6*; UHRF1 binding: 0.5; MBD2 inh: 4.7; TDP2 absorb: 8.7; LEDGF integ inh: 3.7; SIAE inh: 2.5; PRMT1 confirm: 2.9

What do the screens show for `O=C(N[C@H](Cc1ccccc1)C(=O)NCc1ccco1)[C@H]1O[C@@H](n2ccc(=O)[nH]c2=O)[C@H](O)[C@@H]1O`?
PRMT1 inh: -0.1; UHRF1 binding: 0.3; MBD2 inh: -7.5; TDP2 absorb: -9.2; LEDGF integ inh: -0.3; SIAE inh: -0.7

Results for CCN1CC=C2C(C#N)=C(N)C(C#N)(C#N)C(CCc3ccccc3)C2C1 (stereo not given) ?
PRMT1 inh: 49.1*; UHRF1 binding: -7.7; MBD2 inh: -8.7; TDP2 absorb: -4.4; LEDGF integ inh: 2.0; SIAE inh: 15.1; PRMT1 confirm: 25.1*

What do the screens show for `COC(=O)[C@]12C[C@H](CC(=O)NCCC(C)C)C(=O)N(Cc3ccco3)C1=C[C@H](COCc1ccccc1)O[C@@H]2C`?
PRMT1 inh: 3.8; UHRF1 binding: -0.4; MBD2 inh: 1.0; TDP2 absorb: 5.3; LEDGF integ inh: 3.4; SIAE inh: 4.3

What do the screens show for `O=C(CNC(=O)c1ccccc1)Sc1ccccc1`?
PRMT1 inh: 49.2*; UHRF1 binding: 0.5; MBD2 inh: -1.9; TDP2 absorb: -7.4; LEDGF integ inh: -4.5; SIAE inh: 0.9; PRMT1 confirm: 75.9*

Results for Cc1ccc(/C=C/C(=O)Nc2ccc(Oc3ccccc3)cc2)o1 ?
PRMT1 inh: 15.7; UHRF1 binding: 0.2; MBD2 inh: -3.1; TDP2 absorb: -9.3; LEDGF integ inh: -0.8; SIAE inh: -7.7

What do the screens show for `COc1ccc(Oc2c(Cl)cnn(-c3cc(C)cc(C)c3)c2=O)cc1`?
PRMT1 inh: -0.7; UHRF1 binding: 0.8; MBD2 inh: -0.1; TDP2 absorb: -9.4; LEDGF integ inh: 2.9; SIAE inh: -1.4

Results for O=C(CCC(=O)c1cccs1)NCCc1ccc(F)cc1 ?
PRMT1 inh: 26.3*; UHRF1 binding: -0.7; MBD2 inh: 0.9; TDP2 absorb: 6.4; LEDGF integ inh: -0.5; SIAE inh: 1.7; PRMT1 confirm: -1.8

What do the screens show for `CC(COc1ccc(Br)cc1)CN1CCC(C(O)(c2ccccc2)c2ccccc2)CC1` (stereo not given)?
PRMT1 inh: -3.4; UHRF1 binding: 0.1; MBD2 inh: -1.4; TDP2 absorb: -7.2; LEDGF integ inh: -5.2; SIAE inh: -2.1

How did CC(=O)c1ccc(S(=O)(=O)NCC(=O)NC(c2nc3ccccc3[nH]2)C(C)C)cc1 (stereo not given) do in these assays?
PRMT1 inh: 33.9*; UHRF1 binding: 1.3; MBD2 inh: 1.7; TDP2 absorb: -14.2; LEDGF integ inh: 2.2; SIAE inh: -2.8; PRMT1 confirm: 38.5*

Results for COc1ccc(Nc2nnc(SCc3cc(=O)n4ccsc4n3)s2)cc1 ?
PRMT1 inh: 28.8*; UHRF1 binding: -5.3; MBD2 inh: -4.1; TDP2 absorb: 5.4; LEDGF integ inh: 3.1; SIAE inh: -9.1; PRMT1 confirm: 34.7*

What do the screens show for `O=C(CSc1nnc(-c2cccs2)o1)c1ccc2c(c1)OCO2`?
PRMT1 inh: 1.3; UHRF1 binding: -2.7; MBD2 inh: -6.8; TDP2 absorb: 5.5; LEDGF integ inh: 0.7; SIAE inh: 7.8

What do the screens show for `N#C/C(=C/c1ccc(N2CCOCC2)o1)c1nc2ccccc2[nH]1`?
PRMT1 inh: 37.9*; UHRF1 binding: -3.7; MBD2 inh: -6.5; TDP2 absorb: -6.1; LEDGF integ inh: 0.5; SIAE inh: 5.2; PRMT1 confirm: -55.1

Results for O=C1/C(=C\c2ccco2)SC(=S)N1c1ccc(O)cc1 ?
PRMT1 inh: 14.0; UHRF1 binding: 5.3; MBD2 inh: 8.2; TDP2 absorb: 8.2; LEDGF integ inh: 11.1; SIAE inh: 8.0

How did Cc1nc(-c2ccc(S(=O)(=O)N3CCOCC3)cc2)cs1 do in these assays?
PRMT1 inh: 1.5; UHRF1 binding: -0.6; MBD2 inh: -1.8; TDP2 absorb: -9.7; LEDGF integ inh: -2.5; SIAE inh: -5.0

How did O=C1N=C(N2C=CC(=C3C=CNC=C3)C=C2)/C(=C/N=NC(=O)c2ccccc2O)S1 do in these assays?
PRMT1 inh: 39.5*; UHRF1 binding: -10.0; MBD2 inh: -16.4; TDP2 absorb: -14.6; LEDGF integ inh: -0.7; SIAE inh: 13.4; PRMT1 confirm: 23.1*

Results for Cc1ccc(/C=C/C(=O)Nc2ccc([N+](=O)[O-])cc2)o1 ?
PRMT1 inh: 41.6*; UHRF1 binding: -0.6; MBD2 inh: 3.0; TDP2 absorb: -17.1; LEDGF integ inh: 3.9; SIAE inh: -10.8; PRMT1 confirm: 3.9

How did C=CCn1c(SCC(C)=O)nc2scc(-c3ccco3)c2c1=O do in these assays?
PRMT1 inh: 49.4*; UHRF1 binding: 1.6; MBD2 inh: 1.3; TDP2 absorb: 9.3; LEDGF integ inh: 7.7; SIAE inh: -8.8; PRMT1 confirm: 22.3*

How did O=C(CSc1nc(O)cc(=O)[nH]1)N1CCCc2ccccc21 do in these assays?
PRMT1 inh: 25.6*; UHRF1 binding: 0.0; MBD2 inh: -0.7; TDP2 absorb: 9.1; LEDGF integ inh: 0.1; SIAE inh: 14.5; PRMT1 confirm: 6.8

Results for Cc1nn(-c2ccccc2)c2sc(C(=O)NC3CCCc4ccccc43)cc12 (stereo not given) ?
PRMT1 inh: 0.0; UHRF1 binding: 0.9; MBD2 inh: 5.6; TDP2 absorb: 3.9; LEDGF integ inh: -5.0; SIAE inh: -3.8

What do the screens show for `CCN1C(=O)/C(=C/C=C2/Sc3ccc4ccccc4c3N2CCO)SC1=S`?
PRMT1 inh: 43.9*; UHRF1 binding: 2.2; MBD2 inh: -2.4; TDP2 absorb: -1.9; LEDGF integ inh: -5.8; SIAE inh: -60.8; PRMT1 confirm: -2.9

What do the screens show for `CN(CCO)c1ccc2c(c1)Oc1ccccc1CN(Cc1cn(Cc3ccccc3C(F)(F)F)nn1)S2(=O)=O`?
PRMT1 inh: -0.4; UHRF1 binding: 4.0; MBD2 inh: -1.5; TDP2 absorb: -11.7; LEDGF integ inh: 6.2; SIAE inh: 0.8

How did O=C1CC(N2CCCN(C3CC(=O)N(c4ccc(F)cc4)C3=O)CC2)C(=O)N1c1ccc(F)cc1 (stereo not given) do in these assays?
PRMT1 inh: 78.2*; UHRF1 binding: -2.1; MBD2 inh: 6.5; TDP2 absorb: 7.3; LEDGF integ inh: 5.5; SIAE inh: -1.0; PRMT1 confirm: 5.9

Results for CCNc1nc(NCC)n2c(SCC(=O)Nc3ccc(Br)cc3F)nnc2n1 ?
PRMT1 inh: 37.4*; UHRF1 binding: 2.1; MBD2 inh: 1.4; TDP2 absorb: -5.2; LEDGF integ inh: -0.5; SIAE inh: -4.6; PRMT1 confirm: 15.5
